# Results of several laboratories.
# Target: Mitogen-activated protein kinase kinase kinase 7 (MAP3K7, Homo sapiens, UniProt O43318)
# One construct used (O43318 1-606): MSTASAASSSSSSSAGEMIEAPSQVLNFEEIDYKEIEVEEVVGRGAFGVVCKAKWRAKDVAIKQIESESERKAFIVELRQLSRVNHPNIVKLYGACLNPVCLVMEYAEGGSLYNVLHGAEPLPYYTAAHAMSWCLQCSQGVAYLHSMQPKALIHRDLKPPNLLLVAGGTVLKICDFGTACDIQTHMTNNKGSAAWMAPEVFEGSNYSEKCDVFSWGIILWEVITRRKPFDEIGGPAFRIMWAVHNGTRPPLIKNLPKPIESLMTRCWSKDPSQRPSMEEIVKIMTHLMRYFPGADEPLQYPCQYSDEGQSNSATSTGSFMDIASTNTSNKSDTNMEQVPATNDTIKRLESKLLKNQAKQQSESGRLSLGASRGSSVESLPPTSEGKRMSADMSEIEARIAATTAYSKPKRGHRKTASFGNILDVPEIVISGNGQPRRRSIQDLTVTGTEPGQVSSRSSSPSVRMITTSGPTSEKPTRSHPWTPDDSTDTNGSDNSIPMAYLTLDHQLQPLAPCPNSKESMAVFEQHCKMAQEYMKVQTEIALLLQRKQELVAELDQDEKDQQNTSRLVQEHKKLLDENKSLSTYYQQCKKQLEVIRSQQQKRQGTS
SMILES,effect on,mode,technique,tested at,quantity,value
Cc1ccc(C(=O)Nc2ccc(CN3CCN(C)CC3)c(C(F)(F)F)c2)cc1C#Cc1cnc2cccnn12,enzyme activity,inhibitor,,23.5 nM,remaining activity,3.3%
CO[C@@H](C)c1c(Nc2ccc([C@H](N(C)C(=O)C3CCS(=O)(=O)CC3)C(F)(F)F)cc2)cnc2cc(Cl)nn12,cell-free assay,,competition with immobilised ligand,1 µM,remaining binding,89%
COc1cc(Cl)c(C(=O)N[C@@H](CN[C@H]2CC[C@@H](N)CC2)Cc2ccc(C#N)cc2)cc1-c1ccc(CN[C@H](C)c2ccc(C)cc2)o1,enzyme activity,inhibitor,,1 µM,remaining activity,96%
O=c1nc(-c2ccccn2)sc2ccccc12,binding,,competition with immobilised ligand,1 µM,remaining binding,78%
N[C@@H]1CCN(c2nccc(-c3cnn4ncccc34)n2)C1,binding,,,1 µM,remaining binding,91%
CS(=O)(=O)N1CCCC(NC(=O)[C@H](CCC2CCCCC2)NC(=O)c2ccc(CNc3ncnc4c3nnn4-c3ccccc3)cc2)C1 (stereo partly drawn),cell-free assay,,competition with immobilised ligand,0.1 µM,remaining binding,100%
Cc1cc(NC(=O)c2cccc3cc(-c4cccc5[nH]nc(N)c45)ccc23)ccc1F,enzyme activity,inhibitor,,0.1 µM,activity vs control,100%
O=C(Nc1cnn(-c2csc(C(=O)NC3COC3)c2)c1)Nc1ccccc1Cl,enzyme activity,inhibitor,,5 µM,remaining activity,98%
Cc1ccc(Nc2nccc(N(C)c3ccc4c(C)n(C)nc4c3)n2)cc1S(N)(=O)=O,enzyme activity,inhibitor,,0.3 µM,inhibition,-8%
N#CCCc1ccc2c(c1)-c1[nH]c3ccc([N+](=O)[O-])cc3c1CC(=O)N2,cell-free assay,,,0.5 µM,remaining signal,38.1%
CCCS(=O)(=O)Nc1ccc(F)c(C(=O)c2c[nH]c3ncc(-c4ccc(Cl)cc4)cc23)c1F,enzyme activity,inhibitor,,1 µM,inhibition,< 10%
Oc1cccc(-c2nc(N3CCOCC3)c3oc4ncccc4c3n2)c1,enzyme activity,inhibitor,,10 µM,remaining activity,79%
CS(=O)(=O)N1CCCC(NC(=O)[C@H](CCC2CCCCC2)NC(=O)c2ccc(CNC(=O)c3cnc4ccccn34)cc2)C1 (stereo partly drawn),cell-free assay,,competition with immobilised ligand,0.1 µM,remaining binding,94%
CC(C)c1ccc(NC(=O)c2cccs2)c(-c2nc3ccccc3[nH]c2=O)c1,enzyme activity,inhibitor,,1 µM,activity vs control,106%
COc1ccc2cc(OCC3(C(=O)O)CN(C(=O)c4ccc(F)cc4)C3)ccc2c1,cell-free assay,,competition with immobilised ligand,1 µM,remaining binding,96%
Cc1sc(C(=O)NC2COC2)cc1-n1cc(NC(=O)Nc2c(F)cccc2Cl)cn1,enzyme activity,inhibitor,,10 µM,remaining activity,98.4%
FC(F)(F)Oc1cccc(-c2cnc3ccc(-c4ccncc4)nn23)c1,enzyme activity,inhibitor,radiometric,1 µM,activity vs control,58%
CCN(CC)CCNC(=O)c1c(C)[nH]c(/C=C2\C(=O)Nc3ccc(F)cc32)c1C,enzyme activity,inhibitor,,10 µM,inhibition,92%
CCN(CC)c1ccc(C2=NNC(=O)CC2C)cc1[N+](=O)[O-] (stereo not drawn),enzyme activity,inhibitor,,10 µM,remaining activity,107%
CCCCNc1ncc2c(-c3ccc(F)cc3)nn(C[C@H]3CC[C@H](N)CC3)c2n1,target engagement in cells,inhibitor,chemoproteomics,20 mM,inhibition,16%
Cc1cc(C)c(-n2ccn3nc(-c4cccnc4)cc23)cc1NC(=O)c1cc(C#N)cc(S(F)(F)(F)(F)F)c1,cell-free assay,,competition with immobilised ligand,0.1 µM,remaining binding,66.2%
Cn1c(=O)n(-c2ccc(C(C)(C)C#N)cc2)c2c3cc(-c4cnc5ccccc5c4)ccc3ncc21,enzyme activity,inhibitor,,10 µM,remaining activity,67%
CN(c1ccnc(CNc2nc(Nc3ccc4c(c3)CC(=O)N4)ncc2C(F)(F)F)n1)S(C)(=O)=O,cell-free assay,,competition with immobilised ligand,1 µM,remaining binding,48%
CNC(=O)c1cc(Oc2ccc(NC(=O)Nc3ccc(Cl)c(C(F)(F)F)c3)cc2)ccn1,cell-free assay,,,0.5 µM,remaining signal,101%
O=C(NC[C@@H]1[C@H]2CN(C(=O)OCc3cc(C(F)(F)F)cc(C(F)(F)F)c3)C[C@@H]12)c1ccc2[nH]nnc2c1,cell-free assay,,competition with immobilised ligand,1 µM,remaining binding,94%
COc1cc(Nc2cnc(C#N)c(O[C@H](C)CN(C)C)n2)ncc1-c1cnn(C)c1,enzyme activity,inhibitor,radiometric,1 µM,remaining activity,97%
O=C1Nc2ccc(Cl)cc2C1=Cc1cc(Cl)c(O)c(Cl)c1,cell-free assay,,,0.5 µM,remaining signal,86.8%
